Results published in ChEMBL document CHEMBL1146113, “Synthesis and SAR of heteroaryl-phenyl-substituted pyrazole derivatives as highly selective and potent canine COX-2 inhibitors” (Bioorg Med Chem Lett, 2006).

Key:
Canis lupus familiaris = organism: Canis lupus familiaris; experiment: Selectivity for COX2 over COX1
Cyclooxygenase-2 = biological target: T1, Cyclooxygenase-2 (Canis lupus familiaris, UniProt Q8SPQ9); experiment: Inhibition of COX2 in canine whole blood; format: tissue-based
T1 sequence (Q8SPQ9 whole entry): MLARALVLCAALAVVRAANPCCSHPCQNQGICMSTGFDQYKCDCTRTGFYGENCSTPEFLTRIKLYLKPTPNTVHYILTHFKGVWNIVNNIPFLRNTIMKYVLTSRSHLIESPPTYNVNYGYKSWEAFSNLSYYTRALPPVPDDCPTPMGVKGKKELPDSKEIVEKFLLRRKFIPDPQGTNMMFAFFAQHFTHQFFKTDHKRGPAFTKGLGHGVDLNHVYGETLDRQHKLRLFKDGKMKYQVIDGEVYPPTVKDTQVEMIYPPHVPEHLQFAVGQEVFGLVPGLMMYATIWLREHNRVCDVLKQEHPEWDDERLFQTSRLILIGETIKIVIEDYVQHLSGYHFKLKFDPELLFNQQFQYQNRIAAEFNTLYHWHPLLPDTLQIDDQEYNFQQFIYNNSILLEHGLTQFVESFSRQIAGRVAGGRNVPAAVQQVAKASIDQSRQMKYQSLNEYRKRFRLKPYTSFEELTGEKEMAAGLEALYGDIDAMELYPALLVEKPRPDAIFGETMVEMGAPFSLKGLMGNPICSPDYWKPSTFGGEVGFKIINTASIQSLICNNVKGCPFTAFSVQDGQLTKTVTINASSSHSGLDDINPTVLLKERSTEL
Summary of the method: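 Heparinized canine whole blood incubated overnight at 37 °C with drug plus LPS to stimulate PGE2. LPS-only controls gave maximum PGE2 and vehicle-only controls gave background. EDTA (0.3% final) then added and plasma collected and frozen. PGE2 measured by EIA, with samples diluted 1/1000.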

[1] = biological target: T2, Prostaglandin G/H synthase 1 (Canis lupus familiaris, UniProt Q8HZR1); experiment: Inhibition of COX1 in canine whole blood
T2 sequence (Q8HZR1 whole entry): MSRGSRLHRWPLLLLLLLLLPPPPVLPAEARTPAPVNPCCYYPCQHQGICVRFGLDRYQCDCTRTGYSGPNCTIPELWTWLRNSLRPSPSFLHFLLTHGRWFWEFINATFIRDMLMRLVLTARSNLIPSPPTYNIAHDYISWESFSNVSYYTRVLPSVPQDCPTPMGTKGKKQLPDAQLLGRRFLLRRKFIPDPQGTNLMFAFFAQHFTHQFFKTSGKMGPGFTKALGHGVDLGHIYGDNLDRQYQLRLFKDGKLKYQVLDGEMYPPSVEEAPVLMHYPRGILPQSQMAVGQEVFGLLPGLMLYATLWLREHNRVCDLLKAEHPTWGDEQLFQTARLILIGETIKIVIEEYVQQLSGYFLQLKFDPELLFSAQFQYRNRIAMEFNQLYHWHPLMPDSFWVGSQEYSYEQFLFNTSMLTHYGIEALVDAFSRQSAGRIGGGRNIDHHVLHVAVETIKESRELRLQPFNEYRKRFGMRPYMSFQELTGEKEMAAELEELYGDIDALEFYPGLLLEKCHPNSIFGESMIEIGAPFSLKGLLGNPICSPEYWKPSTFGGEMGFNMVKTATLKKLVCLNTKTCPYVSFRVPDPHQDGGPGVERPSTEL
Summary of the method: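 Canine whole blood incubated with drug for 1 h at 37 °C, with drug-free samples as maximum TXB2 controls. EDTA (0.3% final) then added and serum collected and frozen. COX-1 activity read as TXB2 production by EIA, with samples diluted 1/10,000.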

[2] = Half life in dog; format: ADME, organism-based, Canis lupus familiaris; conditions: in vivo
[3] = Oral bioavailability in dog; format: ADME, organism-based, Canis lupus familiaris; conditions: in vivo

| SMILES | Ratio IC50 (Canis lupus familiaris) | IC50 (Cyclooxygenase-2) [nM] | IC50 [1] [nM] | half-life [2] [h] | bioavailability [3] [%] |
| --- | --- | --- | --- | --- | --- |
| CS(=O)(=O)c1ccc(-n2nc(C(F)F)cc2-c2ccc(-c3ccco3)c(Cl)c2)nc1 | 550 | 10 | 5500 |  |  |
| Cc1cc(-c2cc(C(F)(F)F)nn2-c2ccc(S(C)(=O)=O)cn2)ccc1-c1ccco1 | 340 | 10 | 3400 |  |  |
| CS(=O)(=O)c1ccc(-n2nc(C(F)(F)F)cc2-c2ccc(-c3cscn3)c(Cl)c2)nc1 | > 320 | < 50 | 16000 |  |  |
| CS(=O)(=O)c1ccc(-n2nc(C(F)(F)F)cc2-c2ccc(-c3ccco3)c(C(N)=O)c2)nc1 | 4.9 | 410 | 2000 |  |  |
| CS(=O)(=O)c1ccc(-n2nc(C(F)(F)F)cc2-c2ccc(-c3nccs3)cc2)nc1 | 238 | 210 | 50000 |  |  |
| CS(=O)(=O)c1ccc(-n2nc(C(F)(F)F)cc2-c2ccc(-c3ccco3)c(C#N)c2)nc1 | 154 | 13 | 2000 |  |  |
| CS(=O)(=O)c1ccc(-n2nc(C(F)(F)F)cc2-c2ccc(-c3cscn3)cc2F)nc1 | 78 | 290 | 22700 |  |  |
| Cc1scnc1-c1ccc(-c2cc(C(F)(F)F)nn2-c2ccc(S(C)(=O)=O)cn2)cc1 |  | > 500 |  |  |  |
| CS(=O)(=O)c1ccc(-n2nc(C(F)(F)F)cc2-c2ccc(-c3nccs3)c(C#N)c2)nc1 | 212 | 110 | 23400 |  |  |
| CS(=O)(=O)c1ccc(-n2nc(C(F)F)cc2-c2ccc(-c3ccco3)c(F)c2)nc1 | 83 | 60 | 5000 |  |  |
| CS(=O)(=O)c1ccc(-n2nc(C(F)(F)F)cc2-c2ccc(-c3ccco3)cc2)nc1 | 759 | 20 | 18200 |  |  |
| CS(=O)(=O)c1ccc(-n2nc(C(F)(F)F)cc2-c2ccc(-c3cncs3)cc2)nc1 | 15 | 180 | 2700 |  |  |
| CS(=O)(=O)c1ccc(-n2nc(C(F)F)cc2-c2ccc(-c3ccco3)cc2)nc1 | 92 | 130 | 12000 |  |  |
| Cc1cc(-c2cc(C(F)F)nn2-c2ccc(S(C)(=O)=O)cn2)ccc1-c1cscn1 | 200 | 19 | 3800 |  |  |
| CS(=O)(=O)c1ccc(-n2nc(C(F)(F)F)cc2-c2ccc(-c3cscn3)cc2)nc1 | > 313 | 160 | > 50000 |  |  |
| Cc1cc(-c2cc(C(F)(F)F)nn2-c2ccc(S(C)(=O)=O)cn2)ccc1-c1ncco1 | 171 | 65 | 11100 |  |  |
| CS(=O)(=O)c1ccc(-n2nc(C(F)(F)F)cc2-c2cccc(-c3cscn3)c2)nc1 |  | > 500 |  |  |  |
| Cc1cc(-c2cc(C(F)(F)F)nn2-c2ccc(S(C)(=O)=O)cn2)ccc1-c1cocn1 | 487 | 30 | 12700 |  |  |
| COC(=O)c1cc(-c2cc(C(F)(F)F)nn2-c2ccc(S(C)(=O)=O)cn2)ccc1-c1ccco1 |  | > 500 |  |  |  |
| CS(=O)(=O)c1ccc(-n2nc(C(F)(F)F)cc2-c2ccc(-c3ccco3)c(F)c2)nc1 | 558 | 50 | 27900 |  |  |
| CS(=O)(=O)c1ccc(-n2nc(C(F)(F)F)cc2-c2ccc(-c3ccco3)c(Cl)c2)nc1 | > 4170 | 12 | > 50000 | 16.4 | 34 |
| Cc1cc(-c2cc(C(F)(F)F)nn2-c2ccc(S(C)(=O)=O)cn2)ccc1-c1cscn1 | 172 | 90 | 15500 |  |  |
